Measurements from ChEMBL document CHEMBL1142339, “Carbamoylphosphonate matrix metalloproteinase inhibitors 6: cis-2-aminocyclohexylcarbamoylphosphonic acid, a novel orally active antimetastatic matrix metalloproteinase-2 selective inhibitor--synthesis and pharmacodynamic and pharmacokinetic analysis” (J Med Chem, 2008).

How the values were obtained:
[1] = biological target: Disintegrin and metalloproteinase domain-containing protein 17 (Homo sapiens, UniProt P78536); test: Inhibition of human recombinant TACE
Procedure, shortened: (§1)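 Purified human recombinant enzyme tested at four different concentrations against the matching colorimetric or fluorescent peptide substrate for 3 h, with inhibitor at four to six concentrations. Activity was read as a colour or fluorescence change on a plate reader, and IC50 was calculated from these readings.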

Interstitial collagenase = biological target: T1, Interstitial collagenase (Homo sapiens, UniProt P03956); test: Inhibition of human recombinant MMP1; procedure, shortened: as §1
T1 sequence (P03956 whole entry): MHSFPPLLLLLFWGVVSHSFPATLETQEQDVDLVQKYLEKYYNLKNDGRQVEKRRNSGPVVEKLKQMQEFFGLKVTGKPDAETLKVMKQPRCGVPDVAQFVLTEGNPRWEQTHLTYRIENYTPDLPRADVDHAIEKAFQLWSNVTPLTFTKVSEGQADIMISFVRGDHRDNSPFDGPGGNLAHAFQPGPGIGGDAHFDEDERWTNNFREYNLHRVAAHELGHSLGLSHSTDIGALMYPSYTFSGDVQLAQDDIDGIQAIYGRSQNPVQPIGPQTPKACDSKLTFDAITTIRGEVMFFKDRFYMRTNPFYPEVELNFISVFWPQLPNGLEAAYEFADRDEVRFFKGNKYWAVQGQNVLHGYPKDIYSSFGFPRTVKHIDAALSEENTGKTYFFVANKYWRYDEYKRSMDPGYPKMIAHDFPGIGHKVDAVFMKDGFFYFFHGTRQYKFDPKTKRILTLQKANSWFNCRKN

Stromelysin-1 = Stromelysin-1 (Homo sapiens, UniProt P08254); test: Inhibition of human recombinant MMP3
Procedure, shortened: (§2)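 Human recombinant enzymes each incubated at four concentrations with a suitable colorimetric or fluorogenic peptide substrate for 3 h. Inhibitor tested at four to six concentrations. Activity read as colorimetric or fluorescence change on a plate reader.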

[2] = biological target: Macrophage metalloelastase (Homo sapiens, UniProt P39900); test: Inhibition of human recombinant MMP12; procedure, shortened: as §1
Neutrophil collagenase = Neutrophil collagenase (Homo sapiens, UniProt P22894); test: Inhibition of human recombinant MMP8; procedure, shortened: as §2
Collagenase 3 = Collagenase 3 (Homo sapiens, UniProt P45452); test: Inhibition of human recombinant MMP13; procedure, shortened: as §2
[3] = biological target: Matrix metalloproteinase-9 (Homo sapiens, UniProt P14780); test: Inhibition of human recombinant MMP9; procedure, shortened: as §2
[4] = biological target: T2, 72 kDa type IV collagenase (Homo sapiens, UniProt P08253); test: Inhibition of human recombinant MMP2; procedure, shortened: as §2
Target sequence in this assay (P08253 whole entry): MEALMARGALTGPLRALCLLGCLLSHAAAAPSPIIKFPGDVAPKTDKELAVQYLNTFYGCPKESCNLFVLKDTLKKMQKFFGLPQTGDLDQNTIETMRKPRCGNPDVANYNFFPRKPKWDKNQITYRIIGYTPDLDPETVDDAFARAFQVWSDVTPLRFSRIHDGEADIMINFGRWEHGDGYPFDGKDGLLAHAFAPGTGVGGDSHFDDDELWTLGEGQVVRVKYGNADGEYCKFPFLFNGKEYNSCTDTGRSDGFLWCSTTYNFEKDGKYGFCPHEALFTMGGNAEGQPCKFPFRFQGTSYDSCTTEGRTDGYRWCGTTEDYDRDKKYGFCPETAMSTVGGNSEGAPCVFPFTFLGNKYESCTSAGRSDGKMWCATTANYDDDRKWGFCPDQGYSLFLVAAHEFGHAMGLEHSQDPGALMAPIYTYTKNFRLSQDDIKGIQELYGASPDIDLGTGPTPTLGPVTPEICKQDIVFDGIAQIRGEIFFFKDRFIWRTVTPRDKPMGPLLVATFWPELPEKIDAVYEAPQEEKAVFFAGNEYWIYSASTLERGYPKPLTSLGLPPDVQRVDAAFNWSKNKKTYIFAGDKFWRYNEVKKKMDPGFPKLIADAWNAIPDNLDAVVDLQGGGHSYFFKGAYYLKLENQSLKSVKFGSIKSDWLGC

Rattus norvegicus [5] = test: Time over MIC in Wistar rat at 150 mg/kg, ip; type: ADME, organism-based; parameters: dose 150 mg/kg, route intraperitoneal; conditions: in vivo
Procedure, shortened: (§3)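 Compound dissolved in normal saline/water 60/40 (20 mg/mL). Rats: fasted 12 h before and first 12 h; blood sampled 5–240 min after iv, to 8 h oral, to 24 h ip; urine collected at 24 and 48 h in metabolic cages. Mice (22–25 g, fasted 12 h): portal-vein blood under ether at 0–720 min, one mouse per time point. Plasma quantified by HPLC-MS with acyclovir internal standard.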

[6] = Apparent permeability in C57B1 mouse colon in using diffusion chamber; type: ADME, tissue-based; conditions: not told
[7] = Bioavailability in Wistar rat at 150 mg/kg, ip; type: ADME, organism-based; conditions: in vivo; procedure, shortened: as §3
[8] = Reduction of local tumor growth in SCID mouse bearing human prostate tumor cells at 50 mg/kg, ip; type: functional; parameters: scale not given: the % may be the effect or the level left; conditions: route intraperitoneal
Procedure, shortened: (§4)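 Luciferase-transfected human prostate tumour cells implanted orthotopically into the prostate of SCID mice; daily ip dosing except weekends for six weeks. Primary tumour growth and metastasis followed weekly by luciferin bioluminescence imaging with a CCD camera.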

[9] = Bioavailability in Wistar rat at 150 mg/kg, po; type: ADME, organism-based; conditions: in vivo; procedure, shortened: as §3
[10] = Volume of distribution at steady state in Wistar rat at 50 mg/kg, iv; type: ADME, organism-based; parameters: dose 50 mg/kg, route intravenous; conditions: in vivo, read-out: Vdss; procedure, shortened: as §3
[11] = Apparent permeability in Wistar rat ileum in using diffusion chamber; type: ADME, tissue-based
Procedure, shortened: (§5)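 Everted-free intestinal segments (jejunum, ileum, colon) from four animals mounted in Ussing chambers; compound at 600 µg/mL in mucosa buffer added to the mucosal side. Serosal samples taken at 30, 60, 90, 120, 150 min, mucosal at 0 and 150 min, with buffer replacement. Quantified by HPLC-MS; Papp reported with SD.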

[12] = Clearance in Wistar rat at 50 mg/kg, iv; type: ADME, organism-based; parameters: dose 50 mg/kg, route intravenous; conditions: in vivo; procedure, shortened: as §3
Mus musculus [13] = test: Acute toxicity in C57B1 mouse at 50 to 500 mg/kg; type: organism-based; parameters: dose 50-500 mg/kg; conditions: in vivo
Procedure, shortened: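 C57Bl mice dosed intraperitoneally daily for two weeks at 50, 250 and 500 mg/kg; monitored for toxic signs and behavioural and nutritional status.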

Rattus norvegicus [14] = test: Time over MIC in Wistar rat at 50 mg/kg, iv; type: ADME, organism-based; parameters: dose 50 mg/kg, route intravenous; conditions: in vivo; procedure, shortened: as §3
[15] = Elimination half life in Wistar rat at 150 mg/kg, ip; type: ADME, organism-based; parameters: dose 150 mg/kg, route intraperitoneal; conditions: in vivo; procedure, shortened: as §3
[16] = Tmax in Wistar rat at 150 mg/kg, po; type: ADME, organism-based; parameters: dose 150 mg/kg, route oral; conditions: in vivo; procedure, shortened: as §3
[17] = AUC in Wistar rat at 150 mg/kg, po; type: ADME, organism-based; parameters: dose 150 mg/kg, route oral; conditions: plasma; procedure, shortened: as §3
[18] = AUC in C57B1 mouse at 150 mg/kg, po; type: ADME, organism-based; parameters: dose 150 mg/kg, route oral; conditions: plasma; procedure, shortened: as §3
[19] = Apparent permeability in Wistar rat jejunum in using diffusion chamber; type: ADME, tissue-based; procedure, shortened: as §5
[20] = Apparent permeability in C57B1 mouse jejunum in using diffusion chamber; type: ADME, tissue-based
[21] = Cmax in C57B1 mouse at 150 mg/kg, po; type: ADME, organism-based; parameters: dose 150 mg/kg, route oral; conditions: in vivo; procedure, shortened: as §3
[22] = Elimination half life in Wistar rat at 50 mg/kg, iv; type: ADME, organism-based; parameters: dose 50 mg/kg, route intravenous; conditions: in vivo; procedure, shortened: as §3
[23] = biological target: T2, 72 kDa type IV collagenase; conditions: 100 uM
Target sequence in this assay (P08253 110-660 limits assumed): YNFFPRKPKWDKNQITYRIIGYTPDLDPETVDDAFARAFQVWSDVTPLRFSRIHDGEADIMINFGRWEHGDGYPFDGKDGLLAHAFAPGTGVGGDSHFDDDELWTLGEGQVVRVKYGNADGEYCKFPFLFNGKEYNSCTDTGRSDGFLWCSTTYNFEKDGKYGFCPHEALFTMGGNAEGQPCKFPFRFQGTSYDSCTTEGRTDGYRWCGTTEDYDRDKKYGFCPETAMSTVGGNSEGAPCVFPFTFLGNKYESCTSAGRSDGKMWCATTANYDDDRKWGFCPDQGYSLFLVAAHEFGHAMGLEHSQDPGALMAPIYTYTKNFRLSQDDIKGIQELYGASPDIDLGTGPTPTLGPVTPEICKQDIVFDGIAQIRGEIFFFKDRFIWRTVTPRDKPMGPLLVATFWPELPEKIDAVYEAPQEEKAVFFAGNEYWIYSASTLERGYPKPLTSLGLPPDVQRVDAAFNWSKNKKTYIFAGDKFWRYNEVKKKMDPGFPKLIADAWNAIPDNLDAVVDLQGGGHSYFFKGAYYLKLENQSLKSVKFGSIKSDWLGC

[24] = AUC in Wistar rat at 150 mg/kg, ip; type: ADME, organism-based; parameters: dose 150 mg/kg, route intraperitoneal; conditions: plasma; procedure, shortened: as §3
[25] = Elimination half life in Wistar rat at 150 mg/kg, po; type: ADME, organism-based; parameters: dose 150 mg/kg, route oral; conditions: in vivo; procedure, shortened: as §3
Rattus norvegicus [26] = test: Time over MIC in Wistar rat at 150 mg/kg, po; type: ADME, organism-based; parameters: dose 150 mg/kg, route oral; conditions: in vivo; procedure, shortened: as §3
B16-F10 [27] = test: Reduction in tumor colonization in C57B1 mouse bearing B16F10 cells at 50 mg/kg, ip after 21 days; type: functional; parameters: scale not given: the % may be the effect or the level left; conditions: route intraperitoneal
Procedure, shortened: (§6)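 Female C57Bl mice given 50k B16F10 cells via tail vein; dosing started the same day, daily except weekends for three weeks, in PBS, ip or oral (dose-response 12.5–50 mg/kg ip). Lungs fixed at day 21 and metastatic foci counted; eight mice per group.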

[28] = Cmax in Wistar rat at 50 mg/kg, iv; type: ADME, organism-based; parameters: dose 50 mg/kg, route intravenous; conditions: in vivo; procedure, shortened: as §3
Mus musculus [29] = test: Time over MIC in C57B1 mouse at 150 mg/kg, po; type: ADME, organism-based; parameters: dose 150 mg/kg, route oral; conditions: in vivo; procedure, shortened: as §3
[30] = Tmax in C57B1 mouse at 150 mg/kg, po; type: ADME, organism-based; parameters: dose 150 mg/kg, route oral; conditions: in vivo; procedure, shortened: as §3
[31] = Cmax in Wistar rat at 150 mg/kg, po; type: ADME, organism-based; parameters: dose 150 mg/kg, route oral; conditions: in vivo; procedure, shortened: as §3
[32] = AUC in Wistar rat at 50 mg/kg, iv; type: ADME, organism-based; parameters: dose 50 mg/kg, route intravenous; conditions: plasma; procedure, shortened: as §3
B16-F10 [33] = test: Inhibition of metastasis formation in lungs of C57B1 mouse bearing B16F10 cells at 12.5 to 50 mg/kg, ip after 21 days; type: functional, Lung; conditions: dose mg/kg 12.5-50; route intraperitoneal; procedure, shortened: as §6
[34] = Tmax in Wistar rat at 150 mg/kg, ip; type: ADME, organism-based; parameters: dose 150 mg/kg, route intraperitoneal; conditions: in vivo; procedure, shortened: as §3
[35] = Half life in C57B1 mouse at 150 mg/kg, po; type: ADME, organism-based; parameters: dose 150 mg/kg, route oral; conditions: in vivo; procedure, shortened: as §3
B16-F10 [36] = test: Reduction in tumor colonization in of C57B1 mouse bearing B16F10 cells at 50 mg/kg, po after 21 days; type: functional; parameters: scale not given: the % may be the effect or the level left; procedure, shortened: as §6
[37] = Cmax in Wistar rat at 150 mg/kg, ip; type: ADME, organism-based; parameters: dose 150 mg/kg, route intraperitoneal; conditions: in vivo; procedure, shortened: as §3
[38] = Reduction of metastasis formation in SCID mouse bearing human prostate tumor cells at 50 mg/kg, ip; type: functional; parameters: scale not given: the % may be the effect or the level left; conditions: route intraperitoneal; procedure, shortened: as §4
[39] = Apparent permeability in Wistar rat colon in Using diffusion chamber; type: ADME, tissue-based; conditions: not told; procedure, shortened: as §5

Stromelysin-1, sequence (P08254 whole entry): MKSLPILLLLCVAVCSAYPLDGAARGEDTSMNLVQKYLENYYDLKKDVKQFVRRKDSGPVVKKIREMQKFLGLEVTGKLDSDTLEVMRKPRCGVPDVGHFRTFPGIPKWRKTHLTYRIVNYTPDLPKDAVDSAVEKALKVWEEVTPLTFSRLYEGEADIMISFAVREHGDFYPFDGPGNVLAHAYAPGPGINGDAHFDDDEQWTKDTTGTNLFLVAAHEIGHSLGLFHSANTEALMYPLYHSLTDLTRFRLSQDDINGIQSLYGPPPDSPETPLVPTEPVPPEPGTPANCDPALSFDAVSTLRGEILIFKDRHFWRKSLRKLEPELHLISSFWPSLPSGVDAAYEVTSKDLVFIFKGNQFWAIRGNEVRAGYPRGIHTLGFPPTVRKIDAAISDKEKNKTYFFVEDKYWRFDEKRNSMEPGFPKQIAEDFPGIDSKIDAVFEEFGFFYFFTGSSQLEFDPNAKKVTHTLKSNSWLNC
Macrophage metalloelastase, sequence (P39900 whole entry): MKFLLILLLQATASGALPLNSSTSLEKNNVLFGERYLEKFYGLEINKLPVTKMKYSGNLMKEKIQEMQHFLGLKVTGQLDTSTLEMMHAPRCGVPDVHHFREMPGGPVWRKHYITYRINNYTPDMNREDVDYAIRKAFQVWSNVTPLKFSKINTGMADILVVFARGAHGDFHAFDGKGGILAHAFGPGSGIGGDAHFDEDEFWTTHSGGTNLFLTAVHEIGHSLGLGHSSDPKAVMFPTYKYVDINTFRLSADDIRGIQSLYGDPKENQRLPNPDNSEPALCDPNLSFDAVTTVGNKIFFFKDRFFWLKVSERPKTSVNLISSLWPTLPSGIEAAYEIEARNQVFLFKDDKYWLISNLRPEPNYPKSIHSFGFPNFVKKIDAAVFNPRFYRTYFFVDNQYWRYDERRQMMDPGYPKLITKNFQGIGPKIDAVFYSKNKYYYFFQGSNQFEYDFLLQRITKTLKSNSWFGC
Disintegrin and metalloproteinase domain-containing protein 17, sequence (P78536 whole entry, the tested form may be a part): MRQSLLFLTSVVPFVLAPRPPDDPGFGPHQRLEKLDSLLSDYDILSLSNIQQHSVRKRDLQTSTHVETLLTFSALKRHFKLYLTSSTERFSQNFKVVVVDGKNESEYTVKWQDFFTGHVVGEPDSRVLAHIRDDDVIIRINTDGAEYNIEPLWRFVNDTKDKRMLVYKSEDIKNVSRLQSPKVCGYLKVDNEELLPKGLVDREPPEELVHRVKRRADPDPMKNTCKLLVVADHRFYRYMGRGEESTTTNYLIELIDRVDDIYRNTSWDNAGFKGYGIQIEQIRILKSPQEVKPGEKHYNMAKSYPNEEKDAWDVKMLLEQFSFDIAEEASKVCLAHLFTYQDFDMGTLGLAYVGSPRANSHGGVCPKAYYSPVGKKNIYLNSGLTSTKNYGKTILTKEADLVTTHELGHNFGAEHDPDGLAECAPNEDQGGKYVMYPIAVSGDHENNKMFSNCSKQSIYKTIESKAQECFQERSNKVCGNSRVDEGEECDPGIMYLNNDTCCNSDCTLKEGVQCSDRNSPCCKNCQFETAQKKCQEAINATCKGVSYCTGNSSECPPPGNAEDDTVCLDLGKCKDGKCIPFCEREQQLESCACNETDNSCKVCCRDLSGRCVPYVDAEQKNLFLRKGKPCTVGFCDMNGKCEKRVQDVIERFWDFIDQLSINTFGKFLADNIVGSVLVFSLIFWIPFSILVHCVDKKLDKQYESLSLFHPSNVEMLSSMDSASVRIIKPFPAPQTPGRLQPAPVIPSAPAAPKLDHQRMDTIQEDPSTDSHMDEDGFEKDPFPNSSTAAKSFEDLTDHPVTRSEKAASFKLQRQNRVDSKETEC
Neutrophil collagenase, sequence (P22894 whole entry): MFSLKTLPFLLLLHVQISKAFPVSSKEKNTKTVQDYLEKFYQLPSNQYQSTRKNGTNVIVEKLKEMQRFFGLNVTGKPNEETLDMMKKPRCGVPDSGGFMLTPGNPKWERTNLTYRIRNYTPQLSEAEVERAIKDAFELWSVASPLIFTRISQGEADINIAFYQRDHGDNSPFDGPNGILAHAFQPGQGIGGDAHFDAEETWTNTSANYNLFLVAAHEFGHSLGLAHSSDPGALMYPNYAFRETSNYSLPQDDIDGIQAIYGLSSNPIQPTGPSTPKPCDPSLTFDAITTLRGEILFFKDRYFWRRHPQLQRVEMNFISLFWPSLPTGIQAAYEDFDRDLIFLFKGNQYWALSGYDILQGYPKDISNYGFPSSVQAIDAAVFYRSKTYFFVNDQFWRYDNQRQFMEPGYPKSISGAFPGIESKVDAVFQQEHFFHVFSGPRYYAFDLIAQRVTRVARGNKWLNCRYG
Matrix metalloproteinase-9, sequence (P14780 whole entry): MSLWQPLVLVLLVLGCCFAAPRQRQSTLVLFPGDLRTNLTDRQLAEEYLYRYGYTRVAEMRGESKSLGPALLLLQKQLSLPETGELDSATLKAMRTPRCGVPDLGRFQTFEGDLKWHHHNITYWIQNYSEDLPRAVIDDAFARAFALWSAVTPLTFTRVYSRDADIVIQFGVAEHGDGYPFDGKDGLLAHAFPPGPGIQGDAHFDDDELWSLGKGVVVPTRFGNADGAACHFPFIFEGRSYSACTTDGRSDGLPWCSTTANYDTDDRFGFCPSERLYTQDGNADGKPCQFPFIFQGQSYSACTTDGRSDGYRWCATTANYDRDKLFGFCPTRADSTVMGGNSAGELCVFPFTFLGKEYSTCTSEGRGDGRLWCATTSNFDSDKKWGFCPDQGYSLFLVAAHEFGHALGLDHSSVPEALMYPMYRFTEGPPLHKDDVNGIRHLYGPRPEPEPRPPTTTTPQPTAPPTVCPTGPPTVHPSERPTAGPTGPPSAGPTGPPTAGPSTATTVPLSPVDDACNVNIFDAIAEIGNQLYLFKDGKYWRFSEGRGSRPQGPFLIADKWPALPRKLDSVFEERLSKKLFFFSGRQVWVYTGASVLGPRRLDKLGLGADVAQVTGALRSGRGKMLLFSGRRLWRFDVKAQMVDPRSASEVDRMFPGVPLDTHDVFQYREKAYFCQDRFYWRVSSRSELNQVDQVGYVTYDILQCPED

Q: With `N[C@@H]1CCCC[C@H]1NC(=O)P(=O)(O)O` (relative stereo) as the compound, how does the IC50 [1] read?
A: > 100 µM

Q: And the IC50 (Interstitial collagenase)?
A: 90 µM

Q: What about the IC50 (Stromelysin-1) of the same compound?
A: 25 µM

Q: And the IC50 [2]?
A: > 100 µM

Q: And the IC50 (Neutrophil collagenase)?
A: 50 µM

Q: What about the IC50 (Collagenase 3) of the same compound?
A: 55 µM

Q: And the IC50 [3]?
A: > 100 µM

Q: And the IC50 [4]?
A: > 100 µM

Q: Which “T>MIC” value (Rattus norvegicus [5]) does the source give for `N[C@H]1CCCC[C@H]1NC(=O)P(=O)(O)O` (relative stereo) here?
A: > 24 h

Q: What about the Papp [6] of the same compound?
A: 2.4 ×10⁻⁶ cm/s

Q: And the bioavailability [7]?
A: 11.8%

Q: And the IC50 [1]?
A: > 100 µM

Q: What about the Activity [8] of the same compound?
A: 60%

Q: What about the bioavailability [9] of the same compound?
A: 0.35%

Q: And the Vd [10]?
A: 0.186 L/kg

Q: What about the Papp [11] of the same compound?
A: 7.01 ×10⁻⁶ cm/s

Q: And the clearance [12]?
A: 6.9 mL/min/kg

Q: What about the Activity (Mus musculus [13]) of the same compound?
A: Non-toxic

Q: What about the “T>MIC” value (Rattus norvegicus [14]) of the same compound?
A: > 4 h

Q: And the half-life [15]?
A: 1.8 h

Q: What about the Tmax [16] of the same compound?
A: 0.29 h

Q: And the AUC [17]?
A: 1320 ng·h/mL

Q: What about the AUC [18] of the same compound?
A: 4500 ng·h/mL

Q: What about the Papp [19] of the same compound?
A: 7.9 ×10⁻⁶ cm/s

Q: What about the Papp [20] of the same compound?
A: 8.3 ×10⁻⁶ cm/s

Q: And the Cmax [21]?
A: 0.544 µg/mL

Q: What about the half-life [22] of the same compound?
A: 0.313 h

Q: And the IC50 (Interstitial collagenase)?
A: > 100 µM

Q: What about the inhibition [23] of the same compound?
A: 90%

Q: And the AUC [24]?
A: 44600 ng·h/mL

Q: What about the half-life [25] of the same compound?
A: 2.1 h

Q: What about the “T>MIC” value (Rattus norvegicus [26]) of the same compound?
A: > 6 h

Q: What about the IC50 (Stromelysin-1) of the same compound?
A: > 100 µM

Q: And the Activity (B16-F10 [27])?
A: 85%

Q: And the Cmax [28]?
A: 306 µg/mL

Q: What about the IC50 [2] of the same compound?
A: > 100 µM

Q: And the “T>MIC” value (Mus musculus [29])?
A: > 12 h

Q: And the Tmax [30]?
A: 1 h

Q: And the Cmax [31]?
A: 0.712 µg/mL

Q: And the IC50 (Neutrophil collagenase)?
A: > 100 µM

Q: And the IC50 (Collagenase 3)?
A: > 100 µM

Q: What about the AUC [32] of the same compound?
A: 127000 ng·h/mL

Q: And the IC50 [3]?
A: 20 µM

Q: What about the Inhibition (B16-F10 [33]) of the same compound?
A: 50%

Q: And the Tmax [34]?
A: 30 s

Q: And the half-life [35]?
A: 13.5 h

Q: And the IC50 [4]?
A: 4 µM

Q: What about the Activity (B16-F10 [36]) of the same compound?
A: 95%

Q: What about the Cmax [37] of the same compound?
A: 144 µg/mL

Q: What about the Activity [38] of the same compound?
A: 90%

Q: And the Papp [39]?
A: 9.27 ×10⁻⁶ cm/s
